Screens (PubChem BioAssay)
Compounds with a hit are over-represented: about 1.1% of the library has one in this group of screens.
Diaph act CS: compounds boosting diaphorase resazurin reduction – biochemical, uHTS, resorufin fluorescence, counter-screen for diaphorase-coupled primary assays, primary screen | Diaphorase/resazurin coupled assay, 16 min; hits give high values; 1 = vehicle wells, 0 = NADH-free wells | activation factor at 20 µM | 0.005% of 190,000 active | AID 1229, 2008;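 active means diaphorase activity raised at least twofold by the compound at 20 µM; inactive means activation factor below 2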
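Test system: Clostridium kluyveri diaphorase, purified enzyme. Buffer or medium: 50 mM HEPES pH 7.4 buffer plus MgCl2 and Tween 20. Also added: 0.114 mM NADH and 0.1 mM resazurin, final amounts. Dosing: compound 20 µM once, DMSO 1%. Schedule: 16 min enzyme reaction, ambient temperature. Detection: fluorescence of resorufin, 544 nm excitation, 590 nm emission.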
PMI act hi M6P: human PMI activators, high substrate, primary screen, biochemical, fluorescence intensity, near-saturating mannose 6-phosphate. Mannose-6-phosphate isomerase (Homo sapiens), P34949. coupled PMI enzyme assay, resazurin fluorescence, 20 min; hits give high values; 1 = untreated enzyme, 0 = substrate-free blank. activation factor at 20 µM. 0.34% of 190,000 active. AID 1216, 2008;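 active means activation factor of 2 or more at 20 µM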
Target sequence (P34949 whole entry, looked up): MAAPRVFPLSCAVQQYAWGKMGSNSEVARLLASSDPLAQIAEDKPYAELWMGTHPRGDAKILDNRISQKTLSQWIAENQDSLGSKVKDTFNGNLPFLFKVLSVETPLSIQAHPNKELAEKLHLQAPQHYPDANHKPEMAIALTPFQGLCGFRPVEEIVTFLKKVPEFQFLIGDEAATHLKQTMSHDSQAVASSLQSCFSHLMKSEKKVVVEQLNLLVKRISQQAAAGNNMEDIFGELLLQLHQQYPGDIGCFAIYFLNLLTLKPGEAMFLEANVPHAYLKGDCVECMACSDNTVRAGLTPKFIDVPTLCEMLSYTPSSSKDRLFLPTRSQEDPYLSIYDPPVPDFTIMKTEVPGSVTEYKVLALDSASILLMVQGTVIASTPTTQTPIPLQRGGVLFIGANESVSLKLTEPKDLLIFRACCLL
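Test system – human PMI in coupled enzyme assay · Timing – 20 min incubation at room temperature · Detection – Diaphorase-driven resazurin-to-resorufin fluorescence, excitation 544, emission 590 nm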
Diaphorase inh: diaphorase inhibitors and chemical oxidizers, primary screen, counter-screen for diaphorase-coupled primary assays, biochemical, uHTS, resorufin fluorescence | inhibition, % at 20 µM | diaphorase resazurin-to-resorufin fluorescence, NADH, 16 min; bacterial (C. kluyveri) enzyme, not human | 0.69% of 190,000 active | AID 1217, 2008;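 active means primary screen inhibition at 20 µM above a set limit, cut at about 50% in these data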;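 further: plate controls were DMSO with full reaction for no effect and wells lacking NADH for full effect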
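Detection: fluorescence of resorufin formed from resazurin, Ex 544/Em 590 nm; test system: Clostridium kluyveri diaphorase enzyme; amount: 0.14 U/mL diaphorase, enzyme working solution; times: 16-min room-temperature incubation before reading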
PMI activator: activators of human PMI, primary screen, biochemical, fluorescence intensity, near-Km mannose 6-phosphate | Mannose-6-phosphate isomerase (Homo sapiens), P34949 | AID 1214, 2008 | purified human PMI, coupled resazurin fluorescence, 20 min; hits give high values; 1 = vehicle control, 0 substrate-free wells | activation factor at 20 µM | 0.005% of 190,000 active;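 active means activation factor of 2 or more at 20 µM, relative to plate controls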
G6PDH counter: L. mesenteroides G6PDH inhibitors, counter-screen for G6PDH-coupled screening assays, biochemical, Leuconostoc mesenteroides enzyme; glucose-6-phosphate dehydrogenase [Leuconostoc mesenteroides]; Purified L. mesenteroides G6PDH, diaphorase/resazurin coupled fluorescence, 45 min; inhibition, % at 5 µM; 0.12% of 200,000 active; AID 1020, 2008; in the data active means inhibition above about 50%
Starred values were filed as active, the others as inactive.

SMILES	Diaph act CS	PMI act hi M6P	Diaphorase inh	PMI activator	G6PDH counter
O=C(O)c1cc2nc(-c3ccccc3)cc(C(F)(F)F)n2n1	1	1.1	-2	1	1
CN1c2ccccc2N(C)C1(C)c1cccc2ccccc12	0.4	1	59*	0.7	-4
O=C(NCc1ccco1)c1sc(=S)n2c1[nH]c(=O)c1ccccc12	0.3	0.9	67*	0.9	6
Cc1ccc(C(=O)N/C(=C\c2ccccc2F)c2nc(=S)[nH][nH]2)cc1	0.5	1.3	51*	1.3	4
CCOC(=O)c1c(C)oc2c1c(C=NCCO)c(O)c1ccccc12	0.2	0.2	82*	0.2	57*
O=[N+]([O-])c1ccccc1NC(=S)N/N=C/c1ccc(O)c(O)c1	0.3	1	72*	0.5	11
Cc1ccc(-c2nc(NC(=O)CSc3cc(C)c4ccccc4n3)ns2)cc1	0.3	1.1	66*	1	4
Cc1ccc(C)c(N/N=C2\CCCNC2=O)c1	0.8	2.5*	18	1.8	-5
CC1=C/C(=N\OS(=O)(=O)c2ccccc2)C(C)=CC1=O	0	0.1	100*	-0.1	4
CC(=O)c1ccccc1C(=O)NCc1cccnc1	1	1	1	1	14
O=C(CN1C(=O)CCC1=O)Nc1nc(-c2ccc(Oc3ccccc3)cc2)cs1	0.9	0.9	12	0.8	12
COc1ccccc1-c1ccc(/C=C2/C=C(C)OC2=O)o1	0.8	2*	16	1.6	-1
O=C1C=C(NCc2ccc(Cl)cc2)CC(c2ccco2)C1 (stereo not drawn)	0.8	0.9	23	1	0
CCOC(=O)C(=O)Nc1ccccc1C(N)=O	0.9	1	6	1	4
CCn1c(SCC(=O)c2ccc3c(c2)Cc2ccccc2-3)nnc1-c1ccc(N)cc1	1.1	1.1	-5	1.1	10
CCC(=O)N1CCN(c2ccc(NC(=S)NC(=O)COc3ccccc3)cc2)CC1	0.4	0.8	64*	0.9	9
C=CCC1(N(C(C)=O)c2ccccc2)CCCCC1	1	1	-2	1	16
COc1cc(/C=C2\SC(c3ccc(C)cc3)=NC2=O)cc(OC)c1OC	0.7	1	28	0.9	-46
O=S(=O)(Nc1ccc2c(c1)nc1n2CCN(Cc2ccccc2)C1)c1ccc(Cl)cc1	0.9	2.2*	12	1.6	-1
COC(=O)c1[nH]c2cccc(OC)c2c1NC(=O)C(C)N1CCC(C)CC1 (stereo not drawn)	0.9	1	5	0.9	6
Cc1ccc(Cl)cc1N1CCN(Cc2nc3ccsc3c(=O)[nH]2)CC1	0.8	1	17	1	-4
N#C/C(=C\c1ccc(Cl)s1)C(=O)N1CCN(c2ccccc2)CC1	0.9	0.9	13	1	4
O=c1c2ccccc2[nH]c(=S)n1-c1cccc(S(=O)(=O)N2CCCC2)c1	0.8	0.8	16	0.9	-6
CCOC(=O)CCCNC(=O)CSc1nc2ccc(OCC)cc2[nH]1	0.5	0.8	54*	0.8	0
O=C(NCc1cccs1)c1ccc([N+](=O)[O-])cc1	1	1.1	2	1	6
SMILES	Diaph act CS	PMI act hi M6P	Diaphorase inh	PMI activator	G6PDH counter
O=C(NC1CCCC1)c1ccc2nc(-c3ccco3)c(-c3ccco3)nc2c1	0.2	0.8	80*	1	19
C=CCN=C1NN=C(c2ccc3c(c2)OCCO3)CS1	0.9	1	8	1	3
CC1(C)Cc2c(C#N)c(NCc3ccco3)nc(-c3ccco3)c2CO1	0.8	1.1	20	0.9	2
O=C(/C=C/c1ccccc1)NNc1ccc(Cl)cc1	1	2.7*	-4	1.8	4
COc1cc(/C=N/NC(=S)Nc2cccc(Cl)c2C)ccc1OCC(=O)N1CC(C)OC(C)C1 (stereo not drawn)	0.5	0.9	54*	1	-24
COc1ccccc1/C=C/C=N/n1c(-c2ccncc2)n[nH]c1=S	0.3	0.9	65*	0.8	5
COc1ccc(N2C(=O)c3ccccc3NC2(C)C)cc1	1	1.1	-1	1.1	4
COc1ccccc1/C=C/C(=O)OCC(=O)Nc1cc(C(F)(F)F)ccc1N1CCOCC1	0.8	0.8	22	0.8	-24
O=C(NNC(=S)NC(=O)c1ccccc1[N+](=O)[O-])c1ccccc1O	0.4	1.3	59*	1.1	5
COC(=O)C(NNc1ccccc1C)(NC(=O)c1ccc(F)cc1)C(F)(F)F (stereo not drawn)	0.9	2.2*	12	1.6	12
c1ccc(-c2nnc(CN3CCC4(CC3)OCCO4)o2)cc1	0.9	0.9	12	0.9	-11
O=Nc1c(O)n(Cc2ccc(Cl)c(Cl)c2)c2ccccc12	0.7	0.9	28	0.9	6
CC(NC(=O)C(=O)NN=C1CCCC1)c1ccccc1 (stereo not drawn)	0.9	1	8	0.9	7
Cc1cc(O)c(/C=N/Nc2cccc(Cl)c2)c(=O)o1	0.9	2.5*	11	1.5	-7
Cc1ccc(NNS(=O)(=O)c2ccc(C)cc2)cc1	0.8	2*	20	1.1	9
Cc1cccc(OCCCC(=O)N2CCCc3ccccc32)c1C	0.9	1	10	0.9	-4
Nc1nc(-c2ccc3c(c2)CCC(=O)N3)cs1	0.9	0.9	6	1	-6
COc1cc(CN2CCC(C(=O)N3CCCC(C)C3)CC2)cc(OC)c1O (stereo not drawn)	0.8	0.8	19	0.8	53*
N=C1/C(=C\c2ccc(SCc3ccco3)o2)C(=O)N=C2SC=NN12	0.5	0.9	54*	0.9	10
O=C(O)/C=C/C(=O)Nc1ccc2c(c1)NC(=O)CO2	0.4	0.3	61*	0.4	7
CCOC(=O)C(C)On1c(-c2ccc(Cl)cc2)nc2ccc([N+](=O)[O-])cc21 (stereo not drawn)	0.7	2*	29	1.4	-3
O=C(Nc1ccc(-c2nc3ccccc3s2)c(OC(=O)c2ccccc2)c1)c1ccccc1	0.9	1	15	0.9	-19
